PubChem BioAssay AID624353 (The Scripps Research Institute Molecular Screening Center, 2012)
Calls of active or inactive are those of the source.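 Rule for the calls: active = insulin-degrading enzyme inhibitors with IC50 at or below 10 µM; inactive = the rest.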

Biological target: Insulin-degrading enzyme (Homo sapiens) (UniProt P14735)
Assay: inhibition of recombinant WT IDE Abeta cleavage – biochemical, fluorescence polarization, FAbetaB substrate, round 2, counter-screen for IDE inhibitor project, late-stage follow-up (AID 624353)
Outline: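 Detection: fluorescence polarization, ex 485 nm, em 525 nm / Material: recombinant wild-type insulin-degrading enzyme (IDE), purified enzyme / Schedule: reaction at room temperature / Repeats: each compound dose-response run in triplicate / Reagent: fluorescein-Aβ-biotin peptide substrate, 100 nM / Read-out: IC50 from normalized inhibition curve / Medium: HEPES buffer at pH 7.4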

Chain of Insulin-degrading enzyme (Homo sapiens) (P14735 whole entry, looked up): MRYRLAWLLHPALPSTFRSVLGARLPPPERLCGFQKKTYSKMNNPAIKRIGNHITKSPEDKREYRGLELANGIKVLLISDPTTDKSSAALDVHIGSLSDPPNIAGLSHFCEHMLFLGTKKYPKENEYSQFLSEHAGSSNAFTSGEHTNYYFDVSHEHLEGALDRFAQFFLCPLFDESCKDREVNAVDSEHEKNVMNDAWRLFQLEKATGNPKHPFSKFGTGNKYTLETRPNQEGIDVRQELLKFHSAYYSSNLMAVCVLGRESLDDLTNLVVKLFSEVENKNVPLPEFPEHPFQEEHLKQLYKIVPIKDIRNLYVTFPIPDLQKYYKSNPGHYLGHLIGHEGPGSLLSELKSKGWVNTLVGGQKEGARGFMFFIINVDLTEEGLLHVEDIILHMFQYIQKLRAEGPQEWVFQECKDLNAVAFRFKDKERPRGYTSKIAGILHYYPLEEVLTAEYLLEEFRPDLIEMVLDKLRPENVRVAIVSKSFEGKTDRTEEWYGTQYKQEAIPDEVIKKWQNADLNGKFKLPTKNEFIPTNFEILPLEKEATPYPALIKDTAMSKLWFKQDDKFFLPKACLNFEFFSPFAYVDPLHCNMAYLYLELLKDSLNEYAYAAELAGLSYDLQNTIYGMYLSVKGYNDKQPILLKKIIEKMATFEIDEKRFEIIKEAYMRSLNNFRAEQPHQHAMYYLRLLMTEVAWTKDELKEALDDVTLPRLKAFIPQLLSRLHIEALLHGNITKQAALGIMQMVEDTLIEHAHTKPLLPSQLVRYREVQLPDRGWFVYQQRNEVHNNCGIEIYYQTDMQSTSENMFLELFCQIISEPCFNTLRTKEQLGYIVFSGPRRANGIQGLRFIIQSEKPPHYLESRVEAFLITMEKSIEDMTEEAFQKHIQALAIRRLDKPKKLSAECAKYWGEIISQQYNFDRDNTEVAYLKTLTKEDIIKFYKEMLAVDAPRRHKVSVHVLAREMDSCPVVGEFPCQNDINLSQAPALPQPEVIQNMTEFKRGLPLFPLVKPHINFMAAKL

Compound | IC50
COc1ccc(OCC(=O)N2CCN(C(=O)c3ccc(OC)c(OC)c3)CC2)cc1 | > 33 µM (inactive)
c1ccc(-c2nnc(SCc3nc4ccccc4[nH]3)n2Cc2ccco2)nc1 | > 33 µM (inactive)
c1coc(Cn2c(SCc3nc4ccccc4[nH]3)nnc2-c2ccco2)c1 | > 33 µM (inactive)
COc1ccc(C(=O)N2CCN(C(=O)CCc3c[nH]c4ccccc34)CC2)cc1OC | > 33 µM (inactive)
O=C(c1ccc(Oc2ccc(F)cc2)cc1)N1CCN(C(=O)C2COc3ccccc3O2)CC1 (centres undefined) | > 33 µM (inactive)
c1coc(Cn2c(SCc3nc4ccccc4[nH]3)nnc2-c2cccs2)c1 | > 33 µM (inactive)
COc1cc(C(=O)N2CCN(C(=O)C3COc4ccccc4O3)CC2)cc(Cl)c1OC (centres undefined) | > 33 µM (inactive)
c1coc(Cn2c(SCc3nc4ccccc4[nH]3)nnc2-c2cnccn2)c1 | > 33 µM (inactive)
COc1ccc(C(=O)N2CCN(C(=O)C(c3ccccc3)c3ccccc3)CC2)cc1OC | > 33 µM (inactive)
Cc1nc(COc2ccc(C(=O)N3CCN(C(=O)C4COc5ccccc5O4)CC3)cc2)cs1 (centres undefined) | > 33 µM (inactive)
CCOc1ccc(C(=O)N2CCN(C(=O)C3COc4ccccc4O3)CC2)cc1 (centres undefined) | > 33 µM (inactive)
CC(=O)Nc1ccccc1C(=O)N1CCN(C(=O)C2COc3ccccc3O2)CC1 (centres undefined) | 6 µM
O=C(c1ccc(OCC2CCCO2)cc1)N1CCN(C(=O)C2COc3ccccc3O2)CC1 (centres undefined) | > 33 µM (inactive)

Next, values leading:

IC50 | Compound
> 33 µM (inactive) | Cc1ccc(-c2nnc(SCc3nc4ccccc4[nH]3)n2Cc2ccco2)cc1
7 µM | O=C(c1ccc2nc(C(F)(F)F)[nH]c2c1)N1CCN(C(=O)C2COc3ccccc3O2)CC1 (centres undefined)
> 33 µM (inactive) | COc1ccc(C(=O)N2CCN(C(=O)COc3ccc(Cl)cc3)CC2)cc1OC
> 33 µM (inactive) | COc1ccc(C(=O)N2CCN(C(=O)COc3ccc(C)cc3)CC2)cc1OC
4 µM | COc1cccc(C(=O)N2CCN(C(=O)C3COc4ccccc4O3)CC2)c1 (centres undefined)
> 33 µM (inactive) | c1ccc(-c2nnc(SCc3nc4ccccc4[nH]3)n2Cc2ccco2)cc1
> 33 µM (inactive) | COc1ccc(C(=O)N2CCN(C(=O)C3CC(=O)N(c4ccccc4)C3)CC2)cc1OC (centres undefined)
> 33 µM (inactive) | COc1ccc(C(=O)N2CCN(C(=O)COc3ccccc3)CC2)cc1OC
> 33 µM (inactive) | Clc1ccc(COCc2nnc(SCc3nc4ccccc4[nH]3)n2Cc2ccco2)cc1
> 33 µM (inactive) | Cc1ccc(COCc2nnc(SCc3nc4ccccc4[nH]3)n2Cc2ccco2)cc1
> 33 µM (inactive) | O=C(c1ccc(Oc2ccccc2)cc1)N1CCN(C(=O)C2COc3ccccc3O2)CC1 (centres undefined)
